The nature of assay [1]: Antiproliferative activity against human PANC1 cells assessed as reduction in cell viability after 48 hrs by MTT assay. Format: functional, cell-based. The following applies: PANC-1, 48 h. The procedure, abridged: (§1)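 3000 cells/well incubated in triplicate with serial concentrations of compound for 24, 48 or 72 h at 37 °C. MTT (5.0 mg/mL solution) added 3 h before the end. Formazan dissolved in DMSO, absorbance read at 570 and 630 nm. Viability normalised to vehicle control. IC50 from non-linear regression (variable slope), mean ± SD of triplicates.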

Assay [2] has as its system MDA-MB-231. Description: Antiproliferative activity against human MDA-MB-231 cells assessed as reduction in cell viability after 24 hrs by MTT assay. Format: functional, cell-based. The following applies: MDA-MB-231, 24 h. The procedure, abridged: as §1
Assay [3] deals with HT-29. Description: Antiproliferative activity against human HT-29 cells assessed as reduction in cell viability after 48 hrs by MTT assay. Format: functional, cell-based. The settings on record: HT-29, 48 h. The procedure, abridged: as §1
In assay [4] the test system is UACC-903. The experiment in a line: Antiproliferative activity against human UACC-903 cells assessed as reduction in cell viability after 48 hrs by MTT assay. Format: functional, cell-based. The settings on record: UACC-903, 48 h. The procedure, abridged: as §1
Assay [5] relates to UACC-903. Description: Antiproliferative activity against human UACC-903 cells assessed as reduction in cell viability after 72 hrs by MTT assay. Format: functional, cell-based. The settings on record: UACC-903, 72 h. The essentials: as §1
In assay [6] the test system is HT-29. Description: Antiproliferative activity against human HT-29 cells assessed as reduction in cell viability after 72 hrs by MTT assay. Format: functional, cell-based. The following applies: HT-29, 72 h. The essentials: as §1
Assay [7] concerns MDA-MB-231. Description: Antiproliferative activity against human MDA-MB-231 cells assessed as reduction in cell viability after 72 hrs by MTT assay. Format: functional, cell-based. The following applies: MDA-MB-231, 72 h. The essentials:
as §1

In assay [8] the test system is MDA-MB-231. The experiment in a line: Antiproliferative activity against human MDA-MB-231 cells assessed as reduction in cell viability after 48 hrs by MTT assay. The settings on record: MDA-MB-231, 48 h. Format: functional, cell-based. The procedure, abridged:
as §1

Assay [9] concerns HT-29. Description: Antiproliferative activity against human HT-29 cells assessed as reduction in cell viability after 24 hrs by MTT assay. The settings on record: HT-29, 24 h. Format: functional, cell-based. The essentials:
as §1

Assay [10] concerns UACC-903. Description: Antiproliferative activity against human UACC-903 cells assessed as reduction in cell viability after 24 hrs by MTT assay. Format: functional, cell-based. The following applies: UACC-903, 24 h. The essentials: as §1
Assay [11] is described as follows: Antiproliferative activity against human PANC1 cells assessed as reduction in cell viability after 72 hrs by MTT assay. Format: functional, cell-based. The following applies: PANC-1, 72 h. The essentials:
as §1

The nature of assay [12]: Antiproliferative activity against human PANC1 cells assessed as reduction in cell viability after 24 hrs by MTT assay. Format: functional, cell-based. The following applies: PANC-1, 24 h. The essentials: as §1
Assay [13] deals with HCT-116. The experiment in a line: Induction of cell death in human HCT116 cells at 1 mM after 24 hrs by ethidium bromide staining-based fluorescence microscopy. Format: functional. The essentials:
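HCT116 cells were exposed for 24 h with a DMSO vehicle comparison, then trypsinized and stained with calcein-AM (live, esterase activity) and ethidium homodimer-1 (dead, lost membrane integrity). Fluorescence microscopy was done at 20X, and the percentage of dead cells was calculated as mean ±SD.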

For assay [14], the system named is HCT-116. The experiment in a line: Cytotoxicity against human HCT116 cells assessed as reduction in cell viability after 48 hrs MTT assay. Format: functional, cell-based. The procedure, abridged:
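Cells (HCT116, nHDF in serum-free fibroblast medium with growth kit, or MEFs) exposed to increasing compound concentrations for 48 h at 37 °C. Viability read by MTT: 3000 cells/well, triplicate, MTT 3 h before end, formazan in DMSO, absorbance 570/630 nm. Mean ± SD.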

Calls of active or inactive are those of the source. The rule behind the calls is not given here.

On to `CC(C)Cc1ccc(C(C)C(=O)O)cc1` (stereo not given) [IBUPROFEN], for which the IC50 (in assay [1]; with MDA-MB-231 [2]; in the assay on HT-29 [3]; in the assay on UACC-903 [4]; in the assay on UACC-903 [5]; in the assay with HT-29 [6]) was more than 50 µM in each case. Also, the IC50 (with MDA-MB-231 [7]; in the assay with MDA-MB-231 [8]; in the assay on HT-29 [9]; in the assay with UACC-903 [10]; in assay [11]; in assay [12]) was more than 50 µM each time.

With `C[Se]CC(NC(=O)c1ccccc1OC(C)=O)C(=O)O` (stereo not given), the IC50 in assay [1] was 26.1 µM; in the assay with MDA-MB-231 [2], more than 50 µM; in the assay with HT-29 [3], more than 50 µM; with UACC-903 [4], more than 50 µM; in the assay with UACC-903 [5] it was more than 50 µM; in the assay on HT-29 [6], more than 50 µM. Further, the half-inhibitory concentration (IC50) with MDA-MB-231 [7] was more than 50 µM; in the assay with MDA-MB-231 [8], more than 50 µM; with HT-29 [9] it was more than 50 µM; with UACC-903 [10], more than 50 µM; in assay [11], 27.6 µM; in [12] it was more than 50 µM.

Consider `COc1ccc2cc([C@H](C)C(=O)O)ccc2c1` [NAPROXEN], for which the 50% inhibitory concentration (IC50) (in assay [1]; in the assay with MDA-MB-231 [2]; with HT-29 [3]; in the assay with UACC-903 [4]; in the assay with UACC-903 [5]; with HT-29 [6]) was more than 50 µM throughout. Also, the half-inhibitory concentration (IC50) (in the assay with MDA-MB-231 [7]; in the assay on MDA-MB-231 [8]; in the assay on HT-29 [9]; in the assay on UACC-903 [10]; in assay [11]; in assay [12]) was more than 50 µM each time.

Turning to `CC(=O)Oc1ccccc1C(=O)[Se]CC[Se]C#N`, the IC50 in assay [1] is 18.9 µM; with MDA-MB-231 [2], more than 50 µM; in the assay on HT-29 [3] it was 27.5 µM; in the assay with UACC-903 [4], 15.8 µM; in the assay on UACC-903 [5], 12.7 µM; with HT-29 [6] it was 17.7 µM. Moreover, the IC50 is 18.6 µM with MDA-MB-231 [7]; 34.2 µM with MDA-MB-231 [8]; more than 50 µM in the assay with HT-29 [9]; more than 50 µM in the assay on UACC-903 [10]; 9.6 µM in assay [11]; more than 50 µM in assay [12].

`CC(=O)Oc1ccccc1C(=O)O` [ASPIRIN]: the IC50 (in assay [1]; in the assay on MDA-MB-231 [2]; with HT-29 [3]; in the assay on UACC-903 [4]; in the assay with UACC-903 [5]; in the assay on HT-29 [6]) was more than 50 µM in each case. The concentration for half-maximal inhibition (IC50) (in the assay with MDA-MB-231 [7]; in the assay with MDA-MB-231 [8]; with HT-29 [9]; in the assay on UACC-903 [10]; in [11]; in assay [12]) was more than 50 µM in each case. Further, in the assay with HCT-116 [13], the outcome was inactive. Further, the result in the assay on HCT-116 [14] was Active.

In the case of `CC(=O)Oc1ccccc1C(=O)[Se]CCBr`, the IC50 was more than 50 µM in assay [1]; 23.7 µM in the assay on MDA-MB-231 [2]; 27.7 µM with HT-29 [3]; 19.4 µM in the assay on UACC-903 [4]; 10.2 µM with UACC-903 [5]; 19.3 µM in the assay with HT-29 [6]. The IC50 in the assay on MDA-MB-231 [7] is 8.7 µM; in the assay on MDA-MB-231 [8] it was 18.7 µM; in the assay with HT-29 [9], 28.5 µM; in the assay with UACC-903 [10], 22.7 µM; in assay [11], more than 50 µM; in [12] it was 39.3 µM.

As to `CC(=O)Oc1ccccc1C(=O)OCC[Se]C#N`, the half-inhibitory concentration (IC50) in assay [1] is 36.1 µM; with MDA-MB-231 [2], more than 50 µM; with HT-29 [3], 30.9 µM; with UACC-903 [4], 14.5 µM; in the assay on UACC-903 [5], 17.6 µM; in the assay with HT-29 [6], 20.2 µM. Also, the IC50 in the assay with MDA-MB-231 [7] came to 34.3 µM; in the assay with MDA-MB-231 [8] it was 23.8 µM; in the assay with HT-29 [9], 10.2 µM; with UACC-903 [10], 33.9 µM; in assay [11], 15.1 µM; in assay [12], 38.7 µM.

`CC(C)Cc1ccc(C(C)C(=O)NCC[Se]C#N)cc1` (stereo not given): the IC50 (in assay [1]; in the assay with MDA-MB-231 [2]; in the assay with HT-29 [3]; in the assay on UACC-903 [4]; with UACC-903 [5]; with HT-29 [6]) was more than 50 µM in each case. Also, the IC50 (in the assay on MDA-MB-231 [7]; with MDA-MB-231 [8]; in the assay with HT-29 [9]; in the assay on UACC-903 [10]; in assay [11]; in [12]) was more than 50 µM in each case.

In the case of `COc1ccc2cc([C@H](C)C(=O)NCC[Se]C#N)ccc2c1`, the IC50 (in assay [1]; with MDA-MB-231 [2]; in the assay with HT-29 [3]; in the assay with UACC-903 [4]; in the assay on UACC-903 [5]; in the assay with HT-29 [6]) was more than 50 µM in each case. The IC50 (with MDA-MB-231 [7]; with MDA-MB-231 [8]; in the assay on HT-29 [9]; with UACC-903 [10]; in [11]; in [12]) was more than 50 µM in each case.

Regarding `O=c1[nH]cc(F)c(=O)[nH]1`, the outcome with HCT-116 [14] was Active.

Consider `CC(=O)Oc1ccccc1C(=O)NCCSC#N`, for which the IC50 in assay [1] is 17.7 µM; with MDA-MB-231 [2] it was more than 50 µM; in the assay on HT-29 [3] it was more than 50 µM; in the assay with UACC-903 [4], more than 50 µM; in the assay on UACC-903 [5], more than 50 µM; in the assay with HT-29 [6], more than 50 µM. In addition, the IC50 in the assay with MDA-MB-231 [7] is more than 50 µM; with MDA-MB-231 [8] it was more than 50 µM; with HT-29 [9], more than 50 µM; in the assay with UACC-903 [10], more than 50 µM; in assay [11] it was 8.7 µM; in [12], more than 50 µM.

On to `CC(=O)Oc1ccccc1C(=O)[Se]CC[Se]C(=O)c1ccccc1OC(C)=O`, for which the IC50 in assay [1] turned out to be 13.5 µM; in the assay on MDA-MB-231 [2], 18.6 µM; in the assay on HT-29 [3], 3.5 µM; in the assay with UACC-903 [4] it was 3.6 µM; in the assay with UACC-903 [5], 3 µM; in the assay on HT-29 [6], 5.5 µM. The half-inhibitory concentration (IC50) with MDA-MB-231 [7] came out at 7.6 µM; in the assay on MDA-MB-231 [8] it was 11 µM; in the assay on HT-29 [9] it was 18.6 µM; in the assay with UACC-903 [10] it was 17.2 µM; in assay [11], 3.4 µM; in assay [12], 33.4 µM.

The record behind these values is ChEMBL document CHEMBL3792386, “Design, Synthesis, and Biological Evaluation of Novel Selenium (Se-NSAID) Molecules as Anticancer Agents” (J Med Chem, 2016).
